Blank lines part the entries; values can stand above or below the molecule they belong to.
Columns and labels:
[1] = tested on: Blood; assay: Antiinflammatory activity in human whole blood assessed as inhibition of LPS-induced TNFalpha production after 6 hrs; assay type: functional, tissue-based
In short: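 Human whole blood was stimulated with LPS, and TNFα production was measured. % inhibition was plotted against log test concentration, and IC50 came from a least-squares linear regression. 95% confidence intervals were calculated by Fieller's theorem. Values are mean and S.D. of three to four determinations.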

[2] = tested on: Mus musculus; assay: Antiinflammatory activity in po dosed mouse assessed as inhibition of LPS-induced TNFalpha production administered 30 mins before LPS challenge measured after 1 hr by ELISA; assay type: functional; conditions: read-out: ID50 (the source's name)
In short: (§1)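 LPS-induced TNFα production was measured in mice, with N = 5. Activity is reported either as ID50 or as % inhibition at a single 20 mg/kg dose.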

[3] = species on record: Mus musculus; assay: Selectivity ratio of compound ID50 to 4-(2-(4-fluorophenyl)-4-(1,2,3,6-tetrahydropyridin-4-yl)-1H-pyrrol-3-yl)pyridine ID50 for antiinflammatory activity in mouse; assay type: functional
[4] = tested on: Mus musculus; assay: Antiinflammatory activity in mouse assessed as inhibition of LPS-induced TNFalpha production at 20 mg/kg, po administered 30 mins before LPS challenge measured after 1 hr by ELISA; assay type: functional; in short: as §1
[5] = tested on: Blood; assay: Antiinflammatory activity in human whole blood assessed as inhibition of LPS-induced TNFalpha production at 10 uM after 6 hrs; assay type: functional
In short: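 Human whole blood was stimulated with LPS, and inhibition of TNFα production was measured at a single test concentration of 10 μM. Values are mean and S.D. of three to four determinations.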

Structure (SMILES): CN1CC=C(c2c[nH]c(-c3ccc(F)cc3)c2-c2ccncc2)CC1
IC50 [1]: 3960 nM | ED50 [2]: 2.89 mg/kg | Ratio [3]: >2

Structure (SMILES): CCN1CCC(c2c[nH]c(-c3ccc(F)cc3)c2-c2ccncc2)=CC1C (configuration not stated)
IC50 [1]: 1610 nM | ED50 [2]: 5.28 mg/kg

Structure (SMILES): CCCCCCCCN1CC=C(c2c[nH]c(-c3ccc(F)cc3)c2-c2ccncc2)CC1
IC50 [1]: 1380 nM | inhibition in vivo at 20 mg/kg [4]: 45%

Structure (SMILES): Fc1ccc(-c2[nH]cc(C3=CCN(Cc4ccccc4)CC3)c2-c2ccncc2)cc1
IC50 [1]: > 30000 nM

IC50 [1]: 1280 nM
Structure (SMILES): CC1CC(c2c[nH]c(-c3ccc(F)cc3)c2-c2ccncc2)=CCN1C (configuration not stated)
ED50 [2]: 2.73 mg/kg

Structure (SMILES): C=CCC1C=C(c2c[nH]c(-c3ccc(F)cc3)c2-c2ccncc2)CCN1C (configuration not stated)
inhibition at 10 µM [5]: 48.7%

Structure (SMILES): CC1C=C(c2c[nH]c(-c3ccc(F)cc3)c2-c2ccncc2)CCN1C (configuration not stated)
IC50 [1]: 630 nM | ED50 [2]: 1.42 mg/kg

IC50 [1]: 8440 nM
Structure (SMILES): CN1C(C)(C)C=C(c2c[nH]c(-c3ccc(F)cc3)c2-c2ccncc2)CC1(C)C
ED50 [2]: 7.27 mg/kg

Structure (SMILES): CC(C)N1CC=C(c2c[nH]c(-c3ccc(F)cc3)c2-c2ccncc2)CC1
IC50 [1]: 980 nM | ED50 [2]: 6.18 mg/kg

Structure (SMILES): CC1C=C(c2c[nH]c(-c3ccc(F)cc3)c2-c2ccncc2)CCN1 (configuration not stated)
IC50 [1]: 710 nM | ED50 [2]: 2.29 mg/kg

Structure (SMILES): CCCN1CC=C(c2c[nH]c(-c3ccc(F)cc3)c2-c2ccncc2)CC1
IC50 [1]: 520 nM | ED50 [2]: 6.75 mg/kg

Structure (SMILES): CCN1CC=C(c2c[nH]c(-c3ccc(F)cc3)c2-c2ccncc2)CC1
IC50 [1]: 1210 nM | ED50 [2]: 6.67 mg/kg

Structure (SMILES): CN1CCC(c2c[nH]c(-c3ccc(F)cc3)c2-c2ccncc2)=CC1Cc1ccccc1 (configuration not stated)
inhibition at 10 µM [5]: 30.8%

Structure (SMILES): CC(C)(C)N1CC=C(c2c[nH]c(-c3ccc(F)cc3)c2-c2ccncc2)CC1
IC50 [1]: > 10000 nM

Structure (SMILES): CCCN1CCC(c2c[nH]c(-c3ccc(F)cc3)c2-c2ccncc2)=CC1C (configuration not stated)
IC50 [1]: 440 nM | ED50 [2]: 2.79 mg/kg

— ChEMBL document CHEMBL1156222, “Tetrahydropyridine derivatives with inhibitory activity on the production of proinflammatory cytokines: part 2” (Bioorg Med Chem Lett, 2010)
